Results as given in ChEMBL document CHEMBL3046087, “Aminomethylphosphonic acid accumulation in plant species treated with glyphosate” (J Agric Food Chem, 2008).

Legend:
[1] = system: Senna occidentalis; assay: Drug level in Senna occidentalis (coffee senna) assessed as AMPA level at growth inhibition I50 level rate measured 7 days post treatment; assay type: organism-based; settings: in vivo, 168 h
How it was run: (§1)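 Greenhouse plants (28/22 °C, 13 h photoperiod) were sprayed with glyphosate at each species' I50 rate, with Tween 20-treated controls. Shoots were cut at 7 DAT and rinsed to remove surface herbicide. Pooled ground tissue (1 g) was water-extracted twice with sonication, acidified, and washed with methylene chloride. Extracts were derivatized with heptafluorobutanol/TFAA (90 °C, 1 h) and measured by GC-MS against derivatized standards, in duplicate.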

[2] = system: Vigna unguiculata; assay: Drug level in Vigna unguiculata (cowpea) assessed as AMPA level at growth inhibition I50 level rate measured 7 days post treatment; assay type: organism-based; settings: in vivo, 168 h; how it was run: as §1
[3] = system: Glycine max; assay: Drug level in non glyphosate-resistant Glycine max (soybean) assessed as AMPA level at growth inhibition I50 level rate measured 7 days post treatment; assay type: organism-based; settings: in vivo, 168 h; how it was run: as §1
[4] = system: Glycine max; assay: Drug level in glyphosate-resistant Glycine max (soybean) assessed as AMPA level at growth inhibition I50 level rate measured 7 days post treatment; assay type: organism-based; settings: in vivo, 168 h; how it was run: as §1
[5] = Drug level in non glyphosate-resistant Zea mays (maize) at growth inhibition I50 level rate measured 7 days post treatment; assay type: organism-based; settings: in vivo, read-out: Drug uptake; how it was run: as §1
[6] = Drug level in Lolium multiflorum (Italian ryegrass) at growth inhibition I50 level rate measured 7 days post treatment; assay type: organism-based; settings: in vivo, read-out: Drug uptake; how it was run: as §1
[7] = Drug level in glyphosate-resistant Zea mays (maize) at growth inhibition I50 level rate measured 7 days post treatment; assay type: organism-based; settings: in vivo, read-out: Drug uptake; how it was run: as §1
[8] = Drug level in Abutilon theophrasti (velvetleaf) at growth inhibition I50 level rate measured 7 days post treatment; assay type: organism-based; settings: in vivo, read-out: Drug uptake; how it was run: as §1
[9] = Drug level in Conyza canadensis (horseweed) at growth inhibition I50 level rate measured 7 days post treatment; assay type: organism-based; settings: erigeron canadensis, in vivo; read-out: Drug uptake; how it was run: as §1
[10] = Drug level in Pueraria montana var. lobata ( kudzu) at growth inhibition I50 level rate measured 7 days post treatment; assay type: organism-based; settings: in vivo, read-out: Drug uptake; how it was run: as §1
[11] = Drug level in Desmanthus illinoensis (Illinois bundleflower) at growth inhibition I50 level rate measured 7 days post treatment; assay type: organism-based; settings: in vivo, read-out: Drug uptake; how it was run: as §1
[12] = Drug level in Sesbania herbacea at growth inhibition I50 level rate measured 7 days post treatment; assay type: organism-based; settings: in vivo, read-out: Drug uptake; how it was run: as §1
[13] = Drug level in Senna occidentalis (coffee senna) at growth inhibition I50 level rate measured 7 days post treatment; assay type: organism-based; settings: in vivo, read-out: Drug uptake; how it was run: as §1
[14] = Drug level in Senna obtusifolia (sicklepod) at growth inhibition I50 level rate measured 7 days post treatment; assay type: organism-based; settings: in vivo, read-out: Drug uptake; how it was run: as §1
[15] = Drug level in Vigna unguiculata (cowpea) at growth inhibition I50 level rate measured 7 days post treatment; assay type: organism-based; settings: in vivo, read-out: Drug uptake; how it was run: as §1
[16] = Drug level in non glyphosate-resistant Glycine max (soybean) at growth inhibition I50 level rate measured 7 days post treatment; assay type: organism-based; settings: in vivo, read-out: Drug uptake; how it was run: as §1
[17] = Drug level in glyphosate-resistant Glycine max (soybean) at growth inhibition I50 level rate measured 7 days post treatment; assay type: organism-based; settings: in vivo, read-out: Drug uptake; how it was run: as §1
[18] = system: Lolium multiflorum; assay: Growth inhibition of Lolium multiflorum (Italian ryegrass) measured 7 days post treatment; assay type: functional
[19] = system: Zea mays; assay: Growth inhibition of glyphosate-resistant Zea mays (maize) measured 7 days post treatment; assay type: functional
[20] = system: Erigeron canadensis; assay: Growth inhibition of Conyza canadensis (horseweed) measured 7 days post treatment; assay type: functional
[21] = system: Glycine max; assay: Growth inhibition of non glyphosate-resistant Glycine max (soybean) measured 7 days post treatment; assay type: functional
[22] = system: Glycine max; assay: Growth inhibition of glyphosate-resistant Glycine max (soybean) measured 7 days post treatment; assay type: functional
[23] = system: Pueraria montana var. lobata; assay: Growth inhibition of Pueraria montana var. lobata ( kudzu) measured 7 days post treatment; assay type: functional
[24] = system: Desmanthus illinoensis; assay: Growth inhibition of Desmanthus illinoensis (Illinois bundleflower) measured 7 days post treatment; assay type: functional
[25] = system: Sesbania herbacea; assay: Growth inhibition of Sesbania herbacea measured 14 days post treatment
[26] = system: Vigna unguiculata; assay: Growth inhibition of Vigna unguiculata (cowpea) measured 14 days post treatment
[27] = system: Senna obtusifolia; assay: Growth inhibition of Senna obtusifolia (sicklepod) measured 14 days post treatment
[28] = system: Senna occidentalis; assay: Growth inhibition of Senna occidentalis (coffee senna) measured 14 days post treatment
[29] = system: Abutilon theophrasti; assay: Growth inhibition of Abutilon theophrasti (velvetleaf) measured 14 days post treatment
[30] = system: Zea mays; assay: Growth inhibition of non glyphosate-resistant Zea mays (maize) measured 14 days post treatment

O=C(O)CNCP(=O)(O)O [GLYPHOSATE]
Drug uptake [1]: 287 ng/g
Drug uptake [2]: 4765 ng/g
Drug uptake [3]: 668 ng/g
Drug uptake [4]: 119 ng/g
concentration at 168 h [5]: 851 ng/g
concentration at 168 h [6]: 7430 ng/g
concentration at 168 h [7]: 308 ng/g
concentration at 168 h [8]: 678 ng/g
concentration at 168 h [9]: 26300 ng/g
concentration at 168 h [10]: 5560 ng/g
concentration at 168 h [11]: 3270 ng/g
concentration at 168 h [12]: 38600 ng/g
concentration at 168 h [13]: 5910 ng/g
concentration at 168 h [14]: 6410 ng/g
concentration at 168 h [15]: 26800 ng/g
concentration at 168 h [16]: 25000 ng/g
concentration at 168 h [17]: 5830 ng/g
I50 [18]: 220 gAi/ha
I50 [19]: 93 gAi/ha
I50 [20]: 170 gAi/ha
I50 [21]: 250 gAi/ha
I50 [22]: 250 gAi/ha
I50 [23]: 77 gAi/ha
I50 [24]: 272 gAi/ha
I50 [25]: 456 gAi/ha
I50 [26]: 201 gAi/ha
I50 [27]: 252 gAi/ha
I50 [28]: 75 gAi/ha
I50 [29]: 122 gAi/ha
I50 [30]: 93 gAi/ha
